Assays:
RAW264.7 = assay: Cytotoxicity against mouse RAW264.7 cells assessed as living cells at 7.5 uM by MTT assay; type: cell-based; settings: raw264.7, 7.5 µM
How it was run: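 RAW 264.7 macrophages: MTT viability assay run in parallel with each nitrite (Griess) experiment, same cell line and same compound treatment conditions.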

[1] = target: T1, Protein kinase C zeta type (Homo sapiens, UniProt Q05513); assay: Inhibition of human PKCzeta assessed as phosphorylation reaction after 4 mins incubation by cell-free assay
T1 sequence (Q05513 whole entry): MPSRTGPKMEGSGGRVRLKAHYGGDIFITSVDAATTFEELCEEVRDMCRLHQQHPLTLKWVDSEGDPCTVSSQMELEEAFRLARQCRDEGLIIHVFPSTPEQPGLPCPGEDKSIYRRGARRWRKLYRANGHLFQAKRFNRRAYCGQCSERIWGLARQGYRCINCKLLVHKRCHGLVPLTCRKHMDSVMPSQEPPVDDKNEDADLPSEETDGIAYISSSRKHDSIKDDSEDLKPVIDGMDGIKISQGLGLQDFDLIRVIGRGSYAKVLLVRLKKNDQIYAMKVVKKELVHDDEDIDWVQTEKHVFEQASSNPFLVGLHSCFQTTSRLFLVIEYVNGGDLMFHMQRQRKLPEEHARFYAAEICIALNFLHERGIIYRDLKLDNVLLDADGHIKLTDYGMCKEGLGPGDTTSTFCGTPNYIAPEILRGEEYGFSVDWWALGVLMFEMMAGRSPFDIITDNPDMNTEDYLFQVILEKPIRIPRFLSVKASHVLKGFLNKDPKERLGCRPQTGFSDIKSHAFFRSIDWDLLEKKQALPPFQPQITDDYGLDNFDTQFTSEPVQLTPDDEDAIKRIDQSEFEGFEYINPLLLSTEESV

[2] = target: T2, Protein kinase C iota type (Homo sapiens) (UniProt P41743); assay: Inhibition of PKCiota (unknown origin) at 20 uM
T2 sequence (whole entry): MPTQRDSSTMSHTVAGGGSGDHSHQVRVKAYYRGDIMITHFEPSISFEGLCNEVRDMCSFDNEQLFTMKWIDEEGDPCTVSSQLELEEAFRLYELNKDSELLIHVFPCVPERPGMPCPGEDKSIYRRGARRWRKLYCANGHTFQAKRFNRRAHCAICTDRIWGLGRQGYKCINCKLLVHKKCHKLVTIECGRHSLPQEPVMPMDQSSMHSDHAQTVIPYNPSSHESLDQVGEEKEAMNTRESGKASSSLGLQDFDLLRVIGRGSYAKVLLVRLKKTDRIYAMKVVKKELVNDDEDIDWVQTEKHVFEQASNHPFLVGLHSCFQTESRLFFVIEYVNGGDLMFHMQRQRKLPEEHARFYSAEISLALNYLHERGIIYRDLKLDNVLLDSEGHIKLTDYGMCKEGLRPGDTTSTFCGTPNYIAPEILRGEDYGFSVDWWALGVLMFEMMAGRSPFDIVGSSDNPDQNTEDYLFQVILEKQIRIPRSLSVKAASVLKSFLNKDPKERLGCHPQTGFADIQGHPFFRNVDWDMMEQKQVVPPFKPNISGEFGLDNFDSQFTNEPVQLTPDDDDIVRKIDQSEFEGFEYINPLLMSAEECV
How it was run: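 Cell-free radiometric kinase assay with purified recombinant PKCι under conditions similar to the PKCζ assay. Reaction mixtures preincubated 4 min at 37 °C, then phosphorylation started with γ32P-ATP/Mg2+. Mean of at least two experiments.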

[3] = target: T1, Protein kinase C zeta type; assay: Inhibition of PKCzeta in human U937 cells assessed as inhibition of TNFalpha-induced NF-kappaB activation by reporter gene assay; type: cell-based, U-937
[4] = target: T3, Nitric oxide synthase, inducible (Mus musculus) (UniProt P29477); assay: Inhibition of iNOS induction in mouse RAW264.7 cells assessed as NO production at 7.5 uM; type: cell-based
T3 sequence (whole entry): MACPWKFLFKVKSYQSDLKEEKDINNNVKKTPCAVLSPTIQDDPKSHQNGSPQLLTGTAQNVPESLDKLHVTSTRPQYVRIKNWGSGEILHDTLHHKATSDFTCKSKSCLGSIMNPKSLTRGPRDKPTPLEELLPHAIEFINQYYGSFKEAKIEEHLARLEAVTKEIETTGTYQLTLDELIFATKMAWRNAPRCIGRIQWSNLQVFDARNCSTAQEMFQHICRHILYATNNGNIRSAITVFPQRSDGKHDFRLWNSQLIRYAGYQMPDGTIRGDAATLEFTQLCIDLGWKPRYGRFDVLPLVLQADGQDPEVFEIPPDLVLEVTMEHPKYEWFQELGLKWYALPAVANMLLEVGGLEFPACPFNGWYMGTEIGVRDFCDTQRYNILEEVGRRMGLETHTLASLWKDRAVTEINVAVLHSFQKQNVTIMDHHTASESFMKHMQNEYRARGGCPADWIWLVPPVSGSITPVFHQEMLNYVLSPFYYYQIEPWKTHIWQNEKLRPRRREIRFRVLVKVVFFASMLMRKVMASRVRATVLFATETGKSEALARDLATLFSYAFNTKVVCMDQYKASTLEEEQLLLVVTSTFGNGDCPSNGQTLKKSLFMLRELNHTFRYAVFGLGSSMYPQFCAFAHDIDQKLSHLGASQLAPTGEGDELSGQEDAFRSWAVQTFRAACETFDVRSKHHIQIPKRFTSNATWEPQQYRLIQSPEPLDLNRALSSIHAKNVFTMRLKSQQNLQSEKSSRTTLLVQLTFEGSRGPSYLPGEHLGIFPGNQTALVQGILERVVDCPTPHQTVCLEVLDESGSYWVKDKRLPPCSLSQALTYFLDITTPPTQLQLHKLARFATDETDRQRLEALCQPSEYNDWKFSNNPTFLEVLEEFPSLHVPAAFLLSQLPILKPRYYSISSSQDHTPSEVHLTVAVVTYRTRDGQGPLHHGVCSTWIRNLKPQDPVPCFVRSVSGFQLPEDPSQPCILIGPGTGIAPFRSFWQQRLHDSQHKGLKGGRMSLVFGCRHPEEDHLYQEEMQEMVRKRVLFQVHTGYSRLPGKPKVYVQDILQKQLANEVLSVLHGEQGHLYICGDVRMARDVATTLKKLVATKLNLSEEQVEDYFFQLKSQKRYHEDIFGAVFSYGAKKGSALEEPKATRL
How it was run: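 RAW 264.7 cells seeded at 8 × 10⁴ per well in DMEM/10% FBS and grown 2 days. Then exposed to LPS with compound or DMSO for 20 h. Supernatant nitrite measured by Griess reaction (sulfanilamide/NED) at 550 nm minus 620 nm background, quantified against a sodium nitrite standard curve. At least four experiments in triplicate.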

| SMILES | Activity (RAW264.7) | IC50 [1] [nM] | inhibition [2] [%] | IC50 [3] [nM] | inhibition [4] [%] |
| --- | --- | --- | --- | --- | --- |
| CC(C)(C)C1=NN(c2ccc(Cl)cc2)C(c2ccc(C#N)cc2)C1 (stereo not given) | Non-toxic |  |  |  |  |
| CC(C)(C)C1=NN(c2ccc(F)cc2)C(c2ccc(O)cc2)C1 (stereo not given) | Non-toxic | 9400 |  |  |  |
| Oc1ccc(C2CC(c3ccc[nH]3)=NN2c2cccc(Cl)c2)cc1 (stereo not given) | Non-toxic |  | 20.3 |  |  |
| CC(C)c1ccc(N2N=C(C(C)(C)C)CC2c2ccc(O)cc2)cc1 (stereo not given) | Non-toxic |  |  |  |  |
| Oc1ccccc1C1=NN(c2cccc(Cl)c2)C(c2ccc(O)c(F)c2F)C1 (stereo not given) | Non-toxic | 6600 | 39.2 | 1400 |  |
| Oc1ccc(C2CC(c3ccccc3)=NN2c2cccc(Cl)c2)cc1 (stereo not given) | Non-toxic | 2100 | 45.5 |  |  |
| CC(C)(C)C1=NN(c2ccc(Cl)cc2Cl)C(c2ccc(O)cc2)C1 (stereo not given) | Non-toxic |  |  |  |  |
| Oc1ccccc1C1=NN(c2cccc(Cl)c2)C(c2cc(F)c(O)c(F)c2)C1 (stereo not given) | Non-toxic | 11100 | 45.2 | 2500 |  |
| CC(C)(C)C1=NN(c2ccc(F)c(F)c2)C(c2ccc(O)cc2)C1 (stereo not given) | Non-toxic |  | 23.7 |  |  |
| CC(C)(C)C1=NN(c2ccc(O)cc2)C(c2ccc(O)cc2)C1 (stereo not given) | Non-toxic |  |  |  |  |
| CC(C)(C)C1=NN(c2cccc(F)c2)C(c2ccc(O)cc2)C1 (stereo not given) | Non-toxic | 2200 | 19.3 |  |  |
| CC(C)(C)C1=NN(c2c(Cl)cccc2Cl)C(c2ccc(O)cc2)C1 (stereo not given) | Non-toxic |  |  |  |  |
| CC(C)(C)C1=NN(c2ccc(C(=O)O)cc2)C(c2ccc(O)cc2)C1 (stereo not given) | Non-toxic |  |  |  |  |
| CC(C)(C)C1=NN(c2cccc(C(F)(F)F)c2)C(c2ccc(O)cc2)C1 (stereo not given) | Non-toxic | 2700 | 17 | 2700 |  |
| Oc1ccc(C2=NN(c3cccc(Cl)c3)C(c3ccc(O)c(F)c3)C2)c(O)c1 (stereo not given) | Non-toxic | < 100 |  | 1100 |  |
| Oc1ccc(C2CC(c3ccccc3O)=NN2c2ccc(Cl)cc2)cc1O (stereo not given) | Non-toxic | < 100 | 44.1 |  |  |
| CC(C)(C)C1=NN(c2cccc(Cl)c2)C(c2ccc(O)cc2)C1 (stereo not given) | Non-toxic | 5200 | 43.5 |  |  |
| CC(C)(C)C1=NN(c2ccc(F)c(F)c2F)C(c2ccc(O)cc2)C1 (stereo not given) | Non-toxic | 700 | 7.8 | 3100 |  |
| CCOc1ccccc1C1=NN(c2ccc(Cl)cc2)C(c2ccc(O)cc2)C1 (stereo not given) | Non-toxic |  |  |  |  |
| CC(C)(C)C1=NN(c2ccc(Br)cc2)C(c2ccc(O)cc2)C1 (stereo not given) | Non-toxic | 11400 |  |  |  |
| Nc1ccc(C2=NN(c3ccc(Cl)cc3)C(c3ccc(O)cc3)C2)cc1 (stereo not given) | Non-toxic | 5400 | 38.7 |  |  |

| SMILES | Activity (RAW264.7) | IC50 [1] [nM] | inhibition [2] [%] | IC50 [3] [nM] | inhibition [4] [%] |
| --- | --- | --- | --- | --- | --- |
| CC(C)(C)C1=NN(c2ccccc2Cl)C(c2ccc(O)cc2)C1 (stereo not given) | Non-toxic |  |  |  | 26 |
| Oc1ccc(C2CC(c3ccccc3)=NN2c2ccc(Cl)cc2)cc1 (stereo not given) | Non-toxic | 3500 | 31.6 |  |  |
| Oc1ccc(C2CC(c3cccs3)=NN2c2ccc(C(F)(F)F)cc2)cc1 (stereo not given) | Non-toxic | 400 | 45.9 | 2900 | 69 |
| CC(C)(C)C1=NN(c2ccc(F)cc2F)C(c2ccc(O)cc2)C1 (stereo not given) | Non-toxic |  |  |  |  |
| Cc1ccc(N2N=C(C(C)(C)C)CC2c2ccc(O)cc2)c(C)c1 (stereo not given) | Non-toxic |  |  |  |  |
| CC(C)(C)C1=NN(c2ccccc2F)C(c2ccc(O)cc2)C1 (stereo not given) | Non-toxic |  |  |  |  |
| Oc1ccc(C2CC(c3ccccc3Cl)=NN2c2ccc(Cl)cc2)cc1 (stereo not given) | Non-toxic |  |  |  |  |
| CC(C)(C)C1=NN(c2ccc(C(F)(F)F)cc2)C(c2ccc(O)cc2)C1 (stereo not given) | Non-toxic | 8800 |  |  |  |
| CC(C)(C)C1=NN(c2ccc(F)c(Cl)c2)C(c2ccc(O)cc2)C1 (stereo not given) | Non-toxic | 900 | 31.6 | 1900 |  |
| COc1ccccc1C1=NN(c2ccc(Cl)cc2)C(c2ccc(O)cc2)C1 (stereo not given) | Non-toxic |  |  |  |  |
| Oc1ccc(C2CC(c3ccccc3O)=NN2c2cccc(Cl)c2)cc1F (stereo not given) | Non-toxic | 2900 | 25.2 |  |  |
| Cc1ccc(N2N=C(C(C)(C)C)CC2c2ccc(O)cc2)cc1 (stereo not given) | Non-toxic |  |  |  |  |
| CC(C)(C)C1=NN(c2ccc(Cl)cc2)C(c2ccc(O)c(F)c2)C1 (stereo not given) | Non-toxic | 3800 | 29.7 | 3700 |  |
| Cc1cccc(N2N=C(C(C)(C)C)CC2c2ccc(O)cc2)c1 (stereo not given) | Non-toxic |  | 13.9 |  |  |
| Oc1ccc(C2CC(c3cccs3)=NN2c2ccc(Cl)cc2)cc1 (stereo not given) | Non-toxic |  |  |  |  |
| CC1C(c2ccccc2O)=NN(c2cccc(Cl)c2)C1c1ccc(O)c(F)c1 (stereo not given) | Non-toxic |  | 23.1 |  |  |
| Oc1ccc(C2CC(c3ccccn3)=NN2c2cccc(Cl)c2)cc1 (stereo not given) | Non-toxic | 6200 | 24.1 |  |  |
| CC(C)(C)C1=NN(c2ccccc2)C(c2ccc(O)cc2)C1 (stereo not given) | Non-toxic |  |  |  | 32 |
| CC(C)(C)C1=NN(c2ccc(O)cc2)C(c2ccc(Cl)cc2)C1 (stereo not given) | Non-toxic |  |  |  |  |
| COc1cc(/C=C/C(=O)CC(=O)/C=C/c2ccc(O)c(OC)c2)ccc1O [CURCUMIN] | Non-toxic |  |  |  | 97 |
| CC(C)(C)C1=NN(c2ccc(Cl)cc2)C(c2cccc(O)c2)C1 (stereo not given) | Non-toxic | 5300 | 17.4 | 2000 |  |

Reference: ChEMBL document CHEMBL3351692, “Discovery and optimization of 1,3,5-trisubstituted pyrazolines as potent and highly selective allosteric inhibitors of protein kinase C-ζ” (J Med Chem, 2014)
